The values that follow come from ChEMBL document CHEMBL1926565, “Synthesis, antiproliferative activities and telomerase inhibition evaluation of novel asymmetrical 1,2-disubstituted amidoanthraquinone derivatives” (Eur J Med Chem, 2012).

The nature of test [1]: Growth of human H1299 cells at 100 uM 48 hrs by MTT assay. The note with it: NCI-H1299, 48 h.
For another test, the system named is PC-3. Kind of test: Cytotoxicity against human PC3 cells after 48 hrs by SRB assay. It counts as functional, cell-based. Conditions: PC-3, 48 h. In short, it runs like this: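 PC-3 cells grown in RPMI1640 with 10% FBS at 37 °C, 5% CO₂. Seeded in medium with 5% FBS; after 24 h, one plate fixed with 10% TCA as T₀. Compound or 0.1% DMSO vehicle added for 48 h, then TCA fixation and 0.4% SRB in 1% acetic acid. Dye solubilized in 10 mM Trizma base, absorbance read at 515 nm. IC50 is the concentration giving 50% reduction of the protein gain in controls.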

Test [2] has as its target Telomerase reverse transcriptase (Homo sapiens) (UniProt O14746). Briefly: Residual activity of human TERT in H1299 cells at 100 uM after 24 hrs by SEAP reporter gene assay.
Test [3] in a line: Growth of human H1299 cells at 10 uM after 48 hrs by MTT assay. The note with it: NCI-H1299, 48 h.
Test [4] has as its target Telomerase reverse transcriptase (Homo sapiens) (UniProt O14746). Briefly: Residual activity of human TERT in H1299 cells at 10 uM after 24 hrs by SEAP reporter gene assay.
Test [5] shares this target. Kind of test: Inhibition of telomerase activity in human H1299 cell free extract at 10 uM by modified TRAP assay. The method in brief:
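TRAP assay using total cell lysate from H1299 lung cancer cells as the telomerase source, with protein measured against BSA standards. Compounds tested at 10 µM. Controls were lysate without inhibitor (positive) and RNase A-treated extract without inhibitor (negative).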

The target is the same in test [6]. Kind of test: Residual activity of human TERT in H1299 cells at 1 uM after 24 hrs by SEAP reporter gene assay.
Test [7] is described as follows: Growth of human H1299 cells at 1 uM after 48 hrs by MTT assay. The note with it: NCI-H1299, 48 h.

The structures appear in SMILES notation. Activity calls are given as the source filed them. No cut-off for these calls is given here.

Telomerase reverse transcriptase (Homo sapiens), sequence (O14746 whole entry): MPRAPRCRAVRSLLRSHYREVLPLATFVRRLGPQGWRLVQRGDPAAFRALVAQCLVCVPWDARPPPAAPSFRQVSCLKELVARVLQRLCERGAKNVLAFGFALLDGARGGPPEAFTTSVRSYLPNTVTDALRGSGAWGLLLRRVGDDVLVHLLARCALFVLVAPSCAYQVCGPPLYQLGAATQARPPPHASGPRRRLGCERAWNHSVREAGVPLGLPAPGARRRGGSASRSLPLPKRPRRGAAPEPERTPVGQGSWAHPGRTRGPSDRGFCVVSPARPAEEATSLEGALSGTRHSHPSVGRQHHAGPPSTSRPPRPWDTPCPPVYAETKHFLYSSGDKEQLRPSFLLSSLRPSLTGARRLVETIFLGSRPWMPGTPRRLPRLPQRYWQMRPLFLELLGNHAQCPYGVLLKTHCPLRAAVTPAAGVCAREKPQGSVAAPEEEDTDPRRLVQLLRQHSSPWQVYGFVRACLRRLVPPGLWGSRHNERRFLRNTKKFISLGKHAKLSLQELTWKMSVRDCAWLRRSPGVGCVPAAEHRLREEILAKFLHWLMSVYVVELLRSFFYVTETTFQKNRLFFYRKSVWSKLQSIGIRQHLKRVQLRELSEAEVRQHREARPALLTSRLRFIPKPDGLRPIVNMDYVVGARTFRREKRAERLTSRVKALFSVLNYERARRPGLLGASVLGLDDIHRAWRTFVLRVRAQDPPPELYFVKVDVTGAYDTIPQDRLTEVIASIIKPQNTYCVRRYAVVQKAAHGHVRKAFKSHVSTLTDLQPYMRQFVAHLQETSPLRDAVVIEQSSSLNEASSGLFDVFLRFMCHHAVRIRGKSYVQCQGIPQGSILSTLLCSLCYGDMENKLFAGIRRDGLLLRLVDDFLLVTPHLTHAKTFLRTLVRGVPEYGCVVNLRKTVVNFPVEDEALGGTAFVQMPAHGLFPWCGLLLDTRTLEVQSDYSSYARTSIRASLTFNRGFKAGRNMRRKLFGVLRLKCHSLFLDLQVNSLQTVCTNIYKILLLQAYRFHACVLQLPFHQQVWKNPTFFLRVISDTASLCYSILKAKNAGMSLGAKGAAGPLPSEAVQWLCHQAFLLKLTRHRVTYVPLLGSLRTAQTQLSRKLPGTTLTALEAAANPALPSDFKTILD

As for `O=C(CCl)Nc1ccc2c(c1NC(=O)c1ccc(Cl)cc1)C(=O)c1ccccc1C2=O`, the growth, % of control at 100 µM in test [1] came to 4%. For the same compound, the IC50 with PC-3 was greater than 20 µM. Moreover, the residual activity in test [2] turned out to be 4%; in test [4], 6%; in test [6], 98%. For the same compound, in test [3], the growth, % of control at 10 µM was found to be 5%. Moreover, the inhibition entry in test [5] was “inactive”. In addition, the growth, % of control at 1 µM in test [7] turned out to be 92%.

Turning to `O=C(CCl)Nc1ccc2c(c1NC(=O)c1ccccc1Cl)C(=O)c1ccccc1C2=O`, the growth, % of control at 100 µM in test [1] worked out at 0%. This compound also came in with an IC50 with PC-3 of 3.09 µM. Besides, the residual activity was 1% in test [2], 5% in test [4] and 81% in test [6]. The growth, % of control at 10 µM in test [3] was found to be 6%. Further, the inhibition result in test [5] is “inactive”. Further, the growth, % of control at 1 µM in test [7] was 101%.

`O=C(CCl)Nc1ccc2c(c1NC(=O)CCl)C(=O)c1ccccc1C2=O` showed a growth, % of control at 100 µM in test [1] of 0%. In addition, the IC50 with PC-3 was found to be 1.19 µM. Besides, the figures for the residual activity in test [2], in test [4] and in test [6] were 13%, 13% and 15%, respectively. Besides, the growth, % of control at 10 µM in test [3] amounted to 0%. Also, the inhibition entry in test [5] is “inactive”. In addition, the growth, % of control at 1 µM in test [7] came to 8%.

`O=C(CCl)Nc1ccc2c(c1NC(=O)c1ccccc1F)C(=O)c1ccccc1C2=O`: in test [1], the growth, % of control at 100 µM was 0%. The compound also registered an IC50 with PC-3 greater than 20 µM. The results for the residual activity in test [2], in test [4] and in test [6] were 2%, 5% and 105%, respectively. In addition, in test [3], the growth, % of control at 10 µM was determined as 2%. The inhibition result in test [5] is “inactive”. The same compound returned a growth, % of control at 1 µM in test [7] of 78%.

In turn, `O=C(CCl)Nc1ccc2c(c1NC(=O)c1cccc(Cl)c1)C(=O)c1ccccc1C2=O` yielded a growth, % of control at 100 µM in test [1] of 0%. The compound also yielded an IC50 with PC-3 of 3.51 µM. Also, the residual activity in test [2] amounted to 3%; in test [4], 6%; in test [6] it was 80%. Also, the growth, % of control at 10 µM in test [3] amounted to 5%. The inhibition result in test [5] was “inactive”. In test [7], this compound came in with a growth, % of control at 1 µM of 89%.

As to `Cc1ccc(C(=O)Nc2c(NC(=O)CN3CCOCC3)ccc3c2C(=O)c2ccccc2C3=O)cc1`, in test [1], the growth, % of control at 100 µM came out at 15%. Also, the IC50 in the test with PC-3 was greater than 20 µM. The residual activity in test [2] came out at 3%; in test [4], 54%; in test [6], 98%. The compound also returned a growth, % of control at 10 µM in test [3] of 56%. In addition, the inhibition result in test [5] was “inactive”. The compound also showed a growth, % of control at 1 µM in test [7] of 81%.

On to `O=C(CCl)Nc1ccc2c(c1NC(=O)CCCCl)C(=O)c1ccccc1C2=O`, for which the growth, % of control at 100 µM in test [1] is 62%. Besides, the IC50 in the test on PC-3 was determined as 1.12 µM. The residual activity in test [2] stood at 30%; in test [4] it was 97%; in test [6], 108%. For the same compound, the growth, % of control at 10 µM in test [3] is 116%. The inhibition result in test [5] is “inactive”. In test [7], this compound had a growth, % of control at 1 µM of 100%.

Turning to `Cc1ccc(C(=O)Nc2c(NC(=O)CN3CCN(c4ccccn4)CC3)ccc3c2C(=O)c2ccccc2C3=O)cc1`, the growth, % of control at 100 µM in test [1] stood at 6%. The compound also came in with an IC50 with PC-3 greater than 20 µM. Moreover, the values for the residual activity in test [2], in test [4] and in test [6] were 9%, 64% and 97%, respectively. Moreover, the growth, % of control at 10 µM in test [3] is 100%. Besides, the inhibition result in test [5] is “inactive”. In test [7], this compound showed a growth, % of control at 1 µM of 105%.

In turn, `Cc1cccc(C(=O)Nc2c(NC(=O)CCl)ccc3c2C(=O)c2ccccc2C3=O)c1` returned a growth, % of control at 100 µM in test [1] of 0%. In the test with PC-3, this compound showed an IC50 of 3.79 µM. Also, the residual activity in test [2] worked out at 0%; in test [4], 0%; in test [6] it was 116%. For the same compound, the growth, % of control at 10 µM in test [3] worked out at 0%. The inhibition result in test [5] is “inactive”. In test [7], this compound gave a growth, % of control at 1 µM of 72%.

Regarding `Cc1cc(C(=O)Nc2c(NC(=O)CCl)ccc3c2C(=O)c2ccccc2C3=O)c(C)o1`, in test [1], the growth, % of control at 100 µM was found to be 0%. The same compound registered an IC50 in the test with PC-3 of 4.31 µM. Besides, the residual activity came out at 0% in test [2], 2% in test [4] and 81% in test [6]. In addition, the growth, % of control at 10 µM in test [3] was found to be 2%. For the same compound, the inhibition result in test [5] was “inactive”. In addition, the growth, % of control at 1 µM in test [7] turned out to be 96%.

On to `O=C(CCl)Nc1ccc2c(c1NC(=O)c1ccccc1C(F)(F)F)C(=O)c1ccccc1C2=O`, for which the growth, % of control at 100 µM in test [1] turned out to be 0%. The concentration for half-maximal inhibition (IC50) with PC-3 worked out at 3.42 µM. Besides, the residual activity in test [2] came out at 2%; in test [4] it was 4%; in test [6] it was 93%. Moreover, the growth, % of control at 10 µM in test [3] came to 3%. In test [5], the inhibition entry is “inactive”. The compound further registered a growth, % of control at 1 µM in test [7] of 93%.

In test [1], `Cc1ccc(C(=O)Nc2c(NC(=O)CN3CCSCC3)ccc3c2C(=O)c2ccccc2C3=O)cc1` came in with a growth, % of control at 100 µM of 20%. This compound registered an IC50 in the test with PC-3 of 19.1 µM. Moreover, the figures for the residual activity in test [2], in test [4] and in test [6] were 12%, 72% and 88%, respectively. The same compound returned a growth, % of control at 10 µM in test [3] of 69%. In addition, in test [5], the inhibition entry was “inactive”. In addition, the growth, % of control at 1 µM in test [7] worked out at 85%.

Compound `Cc1ccc(C(=O)Nc2c(NC(=O)CN3CCN(c4ccccc4)CC3)ccc3c2C(=O)c2ccccc2C3=O)cc1` displayed a growth, % of control at 100 µM in test [1] of 23%. Besides, the IC50 in the test on PC-3 was greater than 20 µM. Also, the residual activity in test [2] was 15%; in test [4], 88%; in test [6], 93%. In addition, in test [3], the growth, % of control at 10 µM was 76%. Moreover, the inhibition entry in test [5] is “inactive”. The growth, % of control at 1 µM in test [7] amounted to 80%.

`O=C(CCl)Nc1ccc2c(c1NC(=O)Cc1ccc(F)cc1)C(=O)c1ccccc1C2=O` displayed a growth, % of control at 100 µM in test [1] of 6%. Moreover, the IC50 in the test with PC-3 was greater than 20 µM. Further, the residual activity was found to be 1% in test [2], 8% in test [4] and 93% in test [6]. Moreover, the growth, % of control at 10 µM in test [3] was found to be 7%. Moreover, the inhibition entry in test [5] is “inactive”. The compound further came in with a growth, % of control at 1 µM in test [7] of 88%.

In test [1], `O=C(CCl)Nc1ccc2c(c1NC(=O)c1cccc(C(F)(F)F)c1)C(=O)c1ccccc1C2=O` came in with a growth, % of control at 100 µM of 3%. In addition, in the test with PC-3, the IC50 came to 5.68 µM. For the same compound, the residual activity in test [2] was 0%; in test [4] it was 4%; in test [6] it was 99%. Further, the growth, % of control at 10 µM in test [3] came out at 5%. Besides, in test [5], the inhibition entry was “inactive”. Moreover, the growth, % of control at 1 µM in test [7] amounted to 94%.

In turn, `Cc1ccc(C(=O)Nc2c(NC(=O)CN(C)C)ccc3c2C(=O)c2ccccc2C3=O)cc1` returned a growth, % of control at 100 µM in test [1] of 0%. For the same compound, the IC50 with PC-3 worked out at 3.92 µM. The residual activity came to 9% in test [2], 78% in test [4] and 99% in test [6]. This compound also showed a growth, % of control at 10 µM in test [3] of 88%. In addition, the inhibition result in test [5] is “inactive”. Moreover, the growth, % of control at 1 µM in test [7] was determined as 106%.
